Assay results from ChEMBL document CHEMBL4118098, “Discovery of DS28120313 as a potent orally active hepcidin production inhibitor: Design and optimization of novel 4,6-disubstituted indazole derivatives” (Bioorg Med Chem Lett, 2017).
One block for each compound: values may come before it.

How the values were obtained:
[1] = molecular target: Macrophage-stimulating protein receptor (Homo sapiens) (UniProt Q04912); assay: Inhibition of MST1R (unknown origin) at 0.45 uM relative to control
[2] = molecular target: T1, Mitogen-activated protein kinase 12 (Homo sapiens) (UniProt P53778); assay: Inhibition of p38-gamma (unknown origin) at 0.45 uM relative to control
T1 sequence (whole entry): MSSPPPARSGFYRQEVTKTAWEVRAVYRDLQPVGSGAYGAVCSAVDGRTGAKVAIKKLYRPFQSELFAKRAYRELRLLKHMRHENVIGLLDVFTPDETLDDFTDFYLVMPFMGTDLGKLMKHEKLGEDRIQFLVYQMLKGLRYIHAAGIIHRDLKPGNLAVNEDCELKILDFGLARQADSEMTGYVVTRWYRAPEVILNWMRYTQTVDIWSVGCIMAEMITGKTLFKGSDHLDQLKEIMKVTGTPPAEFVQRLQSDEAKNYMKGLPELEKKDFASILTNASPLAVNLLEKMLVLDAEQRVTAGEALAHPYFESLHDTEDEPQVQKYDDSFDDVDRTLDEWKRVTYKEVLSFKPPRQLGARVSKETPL

[3] = molecular target: Mitogen-activated protein kinase 1 (Homo sapiens) (UniProt P28482); assay: Inhibition of Erk2 (unknown origin) at 0.45 uM relative to control
[4] = molecular target: Casein kinase I isoform gamma-3 (Homo sapiens) (UniProt Q9Y6M4); assay: Inhibition of CK1-gamma3 (unknown origin) at 0.164 uM relative to control
[5] = molecular target: Activated CDC42 kinase 1 (Homo sapiens) (UniProt Q07912); assay: Inhibition of ACK (unknown origin) at 0.164 uM relative to control
[6] = Inhibition of GCK (unknown origin) at 0.164 uM relative to control
[7] = molecular target: Mitogen-activated protein kinase 13 (Homo sapiens) (UniProt O15264); assay: Inhibition of p38-delta (unknown origin) at 0.164 uM relative to control
[8] = molecular target: T2, cGMP-dependent protein kinase 1 (Homo sapiens) (UniProt Q13976); assay: Inhibition of PKG-alpha (unknown origin) at 0.164 uM relative to control
T2 sequence (whole entry): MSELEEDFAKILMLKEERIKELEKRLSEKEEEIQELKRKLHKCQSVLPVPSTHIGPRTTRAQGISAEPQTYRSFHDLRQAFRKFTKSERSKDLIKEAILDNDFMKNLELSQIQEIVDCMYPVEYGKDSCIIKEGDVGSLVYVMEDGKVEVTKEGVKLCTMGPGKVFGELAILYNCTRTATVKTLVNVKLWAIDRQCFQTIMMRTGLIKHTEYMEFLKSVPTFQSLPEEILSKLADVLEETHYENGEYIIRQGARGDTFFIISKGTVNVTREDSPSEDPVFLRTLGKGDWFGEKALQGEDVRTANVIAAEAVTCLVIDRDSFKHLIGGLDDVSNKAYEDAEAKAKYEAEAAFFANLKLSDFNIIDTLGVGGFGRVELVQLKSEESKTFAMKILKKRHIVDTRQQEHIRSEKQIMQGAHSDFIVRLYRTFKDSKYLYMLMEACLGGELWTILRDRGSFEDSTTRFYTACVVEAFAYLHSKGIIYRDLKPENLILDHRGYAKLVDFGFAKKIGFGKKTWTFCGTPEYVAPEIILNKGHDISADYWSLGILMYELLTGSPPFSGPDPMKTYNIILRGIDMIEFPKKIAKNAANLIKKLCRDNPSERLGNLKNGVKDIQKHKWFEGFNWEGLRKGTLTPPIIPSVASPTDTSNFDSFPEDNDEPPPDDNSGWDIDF

[9] = molecular target: Serine/threonine-protein kinase pim-2 (Homo sapiens) (UniProt Q9P1W9); assay: Inhibition of PIM2 (unknown origin) at 0.164 uM relative to control
[10] = molecular target: Mitogen-activated protein kinase kinase kinase kinase 5 (Homo sapiens) (UniProt Q9Y4K4); assay: Inhibition of KHS1 (unknown origin) at 0.164 uM relative to control
[11] = Cmax in C57BL/6J mouse at 30 mg/kg, po by LC-MS/MS analysis; type: ADME, organism-based; set-up: dose 30 mg/kg, route oral; conditions: in vivo
Summary of the method: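 C57BL/6J mice received a single oral dose of 30 mg/kg as a suspension in 0.5% methylcellulose. Plasma Cmax and AUC are reported as the average of two animals.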

[12] = molecular target: Platelet-derived growth factor receptor beta (Homo sapiens) (UniProt P09619); assay: Inhibition of PDGFR beta (unknown origin) at 0.164 uM relative to control
[13] = molecular target: Insulin-like growth factor 1 receptor (Homo sapiens) (UniProt P08069); assay: Inhibition of IGF1R (unknown origin) at 0.164 uM relative to control
[14] = molecular target: Cyclin-dependent kinase 3 (Homo sapiens) (UniProt Q00526); assay: Inhibition of CDK3 (unknown origin) at 0.164 uM relative to control
[15] = molecular target: Serine/threonine-protein kinase Nek1 (Homo sapiens) (UniProt Q96PY6); assay: Inhibition of NEK1 (unknown origin) at 0.164 uM relative to control
[16] = molecular target: Protein-tyrosine kinase 2-beta (Homo sapiens) (UniProt Q14289); assay: Inhibition of PYK2 (unknown origin) at 0.164 uM relative to control
[17] = molecular target: Tyrosine-protein kinase Lyn (Homo sapiens) (UniProt P07948); assay: Inhibition of LYNB (unknown origin) at 0.164 uM relative to control
[18] = molecular target: SRSF protein kinase 3 (Homo sapiens) (UniProt Q9UPE1); assay: Inhibition of MSSK1 (unknown origin) at 0.164 uM relative to control
[19] = molecular target: Tyrosine-protein kinase receptor TYRO3 (Homo sapiens) (UniProt Q06418); assay: Inhibition of TYRO3 (unknown origin) at 0.19 uM relative to control
[20] = molecular target: Calcium/calmodulin-dependent protein kinase type II subunit beta (Homo sapiens) (UniProt Q13554); assay: Inhibition of CaMK2-beta (unknown origin) at 0.19 uM relative to control
[21] = molecular target: MAP kinase-activated protein kinase 3 (Homo sapiens) (UniProt Q16644); assay: Inhibition of MAPKAPK3 (unknown origin) at 0.19 uM relative to control
[22] = molecular target: Mitogen-activated protein kinase 11 (Homo sapiens) (UniProt Q15759); assay: Inhibition of p38-beta2 (unknown origin) at 0.19 uM relative to control
[23] = molecular target: Vascular endothelial growth factor receptor 2 (Homo sapiens) (UniProt P35968); assay: Inhibition of KDR (unknown origin) at 0.19 uM relative to control
[24] = system: Tyrosine-protein kinase ABL1 (Homo sapiens), P00519 [Y253F]; assay: Inhibition of ABL1 Y253F mutant (unknown origin) at 0.19 uM relative to control
[25] = molecular target: Cyclin-dependent kinase 9 (Homo sapiens) (UniProt P50750); assay: Inhibition of CDK9 (unknown origin) at 0.19 uM relative to control
[26] = molecular target: Dual specificity protein kinase CLK3 (Homo sapiens) (UniProt P49761); assay: Inhibition of CLK3 (unknown origin) at 0.19 uM relative to control

Chain of Activated CDC42 kinase 1 (Homo sapiens) (Q07912 whole entry, looked up): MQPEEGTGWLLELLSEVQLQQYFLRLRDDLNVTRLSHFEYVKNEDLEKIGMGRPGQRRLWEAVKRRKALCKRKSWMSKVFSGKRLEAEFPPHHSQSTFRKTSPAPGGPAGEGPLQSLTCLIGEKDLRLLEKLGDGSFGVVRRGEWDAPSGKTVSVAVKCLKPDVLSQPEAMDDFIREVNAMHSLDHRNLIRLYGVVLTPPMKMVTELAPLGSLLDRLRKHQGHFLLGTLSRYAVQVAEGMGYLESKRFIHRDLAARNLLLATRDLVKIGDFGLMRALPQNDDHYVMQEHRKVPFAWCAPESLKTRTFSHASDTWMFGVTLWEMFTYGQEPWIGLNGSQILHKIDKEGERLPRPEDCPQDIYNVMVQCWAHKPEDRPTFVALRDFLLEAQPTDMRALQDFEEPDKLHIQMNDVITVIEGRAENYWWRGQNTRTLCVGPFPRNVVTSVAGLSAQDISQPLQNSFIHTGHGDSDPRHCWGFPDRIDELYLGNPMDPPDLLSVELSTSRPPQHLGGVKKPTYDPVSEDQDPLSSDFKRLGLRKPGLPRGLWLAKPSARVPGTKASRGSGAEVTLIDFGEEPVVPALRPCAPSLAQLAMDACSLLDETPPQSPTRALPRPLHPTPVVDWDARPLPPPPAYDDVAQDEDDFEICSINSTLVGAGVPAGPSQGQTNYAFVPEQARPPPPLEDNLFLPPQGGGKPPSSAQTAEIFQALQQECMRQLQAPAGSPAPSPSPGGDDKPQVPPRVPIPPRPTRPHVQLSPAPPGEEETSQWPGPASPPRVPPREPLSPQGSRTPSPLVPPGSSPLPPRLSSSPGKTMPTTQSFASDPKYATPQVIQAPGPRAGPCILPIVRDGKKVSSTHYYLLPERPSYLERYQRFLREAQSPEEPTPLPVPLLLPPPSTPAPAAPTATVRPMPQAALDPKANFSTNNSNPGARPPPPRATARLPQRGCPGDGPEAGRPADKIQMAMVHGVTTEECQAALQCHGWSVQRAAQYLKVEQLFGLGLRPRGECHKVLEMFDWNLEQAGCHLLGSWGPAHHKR
Chain of Mitogen-activated protein kinase kinase kinase kinase 5 (Homo sapiens) (Q9Y4K4 whole entry, looked up): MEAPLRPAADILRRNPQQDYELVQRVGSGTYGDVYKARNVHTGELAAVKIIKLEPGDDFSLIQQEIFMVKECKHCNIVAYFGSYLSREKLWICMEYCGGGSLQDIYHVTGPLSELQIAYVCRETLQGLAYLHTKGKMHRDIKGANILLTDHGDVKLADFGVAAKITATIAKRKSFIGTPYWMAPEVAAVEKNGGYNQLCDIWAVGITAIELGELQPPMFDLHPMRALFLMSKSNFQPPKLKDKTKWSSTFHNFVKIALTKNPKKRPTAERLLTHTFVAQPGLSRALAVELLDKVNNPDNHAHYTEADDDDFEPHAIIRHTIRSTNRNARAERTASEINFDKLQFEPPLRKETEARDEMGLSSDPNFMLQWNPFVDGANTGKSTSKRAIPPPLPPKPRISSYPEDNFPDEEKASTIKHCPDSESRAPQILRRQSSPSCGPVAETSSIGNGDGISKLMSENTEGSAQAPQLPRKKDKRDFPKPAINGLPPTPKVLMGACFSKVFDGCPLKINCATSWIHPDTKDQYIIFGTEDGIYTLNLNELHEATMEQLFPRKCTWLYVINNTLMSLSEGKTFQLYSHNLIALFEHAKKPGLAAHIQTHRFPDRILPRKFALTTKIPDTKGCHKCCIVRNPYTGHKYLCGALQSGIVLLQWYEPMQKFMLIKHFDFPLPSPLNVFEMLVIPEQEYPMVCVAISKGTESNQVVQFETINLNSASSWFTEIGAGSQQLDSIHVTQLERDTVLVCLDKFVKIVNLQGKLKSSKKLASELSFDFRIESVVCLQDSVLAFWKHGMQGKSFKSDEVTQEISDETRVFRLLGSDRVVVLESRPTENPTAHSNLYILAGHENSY
Chain of Platelet-derived growth factor receptor beta (Homo sapiens) (P09619 whole entry): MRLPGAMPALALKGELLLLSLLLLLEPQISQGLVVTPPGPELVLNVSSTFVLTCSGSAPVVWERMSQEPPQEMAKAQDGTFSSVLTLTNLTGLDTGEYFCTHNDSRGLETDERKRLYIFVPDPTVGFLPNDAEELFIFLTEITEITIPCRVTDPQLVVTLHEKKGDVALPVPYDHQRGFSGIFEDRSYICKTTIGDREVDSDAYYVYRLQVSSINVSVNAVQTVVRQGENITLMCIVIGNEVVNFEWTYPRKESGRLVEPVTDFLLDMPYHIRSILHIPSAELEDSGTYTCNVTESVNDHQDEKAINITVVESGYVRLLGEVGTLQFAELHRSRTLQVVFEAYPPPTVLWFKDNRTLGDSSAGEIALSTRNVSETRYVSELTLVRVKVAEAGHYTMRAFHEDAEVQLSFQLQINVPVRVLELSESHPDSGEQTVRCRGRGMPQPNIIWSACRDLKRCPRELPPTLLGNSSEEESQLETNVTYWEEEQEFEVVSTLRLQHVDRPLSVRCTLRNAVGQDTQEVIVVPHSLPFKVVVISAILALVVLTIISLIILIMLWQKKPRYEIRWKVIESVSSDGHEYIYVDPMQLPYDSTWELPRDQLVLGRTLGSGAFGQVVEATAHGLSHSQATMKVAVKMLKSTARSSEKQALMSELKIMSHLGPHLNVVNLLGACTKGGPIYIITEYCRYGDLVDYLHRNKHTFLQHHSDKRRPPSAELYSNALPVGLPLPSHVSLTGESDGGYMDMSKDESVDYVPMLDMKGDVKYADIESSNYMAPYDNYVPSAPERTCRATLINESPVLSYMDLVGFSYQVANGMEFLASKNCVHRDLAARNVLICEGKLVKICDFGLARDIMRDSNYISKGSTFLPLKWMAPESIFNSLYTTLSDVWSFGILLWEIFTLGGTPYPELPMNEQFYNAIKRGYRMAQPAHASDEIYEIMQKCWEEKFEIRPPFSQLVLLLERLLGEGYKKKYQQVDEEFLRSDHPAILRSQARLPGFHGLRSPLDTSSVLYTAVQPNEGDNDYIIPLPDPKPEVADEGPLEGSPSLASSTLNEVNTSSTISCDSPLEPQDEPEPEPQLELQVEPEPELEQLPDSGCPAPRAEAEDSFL
Chain of Insulin-like growth factor 1 receptor (Homo sapiens) (P08069 31-736 limits assumed): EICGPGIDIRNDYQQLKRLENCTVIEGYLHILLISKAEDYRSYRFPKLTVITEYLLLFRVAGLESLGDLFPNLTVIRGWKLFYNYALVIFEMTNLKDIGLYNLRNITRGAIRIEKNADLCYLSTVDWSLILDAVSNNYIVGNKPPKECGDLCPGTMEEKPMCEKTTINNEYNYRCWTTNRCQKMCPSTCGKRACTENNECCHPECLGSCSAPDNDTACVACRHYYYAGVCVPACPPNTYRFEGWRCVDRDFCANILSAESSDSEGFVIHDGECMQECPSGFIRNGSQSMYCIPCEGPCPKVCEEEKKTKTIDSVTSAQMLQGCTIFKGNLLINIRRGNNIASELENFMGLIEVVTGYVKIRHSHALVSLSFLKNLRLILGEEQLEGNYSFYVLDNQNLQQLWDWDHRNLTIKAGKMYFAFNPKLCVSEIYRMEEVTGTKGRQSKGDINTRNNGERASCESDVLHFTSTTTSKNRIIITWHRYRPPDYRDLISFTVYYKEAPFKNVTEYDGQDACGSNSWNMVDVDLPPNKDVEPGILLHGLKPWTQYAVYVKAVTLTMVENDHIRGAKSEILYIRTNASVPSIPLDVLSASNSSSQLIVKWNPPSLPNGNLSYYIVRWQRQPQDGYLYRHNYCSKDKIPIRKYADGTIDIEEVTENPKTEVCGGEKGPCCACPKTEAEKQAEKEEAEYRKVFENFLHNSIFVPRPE
Chain of Insulin-like growth factor 1 receptor (Homo sapiens) (P08069 741-1367 limits assumed): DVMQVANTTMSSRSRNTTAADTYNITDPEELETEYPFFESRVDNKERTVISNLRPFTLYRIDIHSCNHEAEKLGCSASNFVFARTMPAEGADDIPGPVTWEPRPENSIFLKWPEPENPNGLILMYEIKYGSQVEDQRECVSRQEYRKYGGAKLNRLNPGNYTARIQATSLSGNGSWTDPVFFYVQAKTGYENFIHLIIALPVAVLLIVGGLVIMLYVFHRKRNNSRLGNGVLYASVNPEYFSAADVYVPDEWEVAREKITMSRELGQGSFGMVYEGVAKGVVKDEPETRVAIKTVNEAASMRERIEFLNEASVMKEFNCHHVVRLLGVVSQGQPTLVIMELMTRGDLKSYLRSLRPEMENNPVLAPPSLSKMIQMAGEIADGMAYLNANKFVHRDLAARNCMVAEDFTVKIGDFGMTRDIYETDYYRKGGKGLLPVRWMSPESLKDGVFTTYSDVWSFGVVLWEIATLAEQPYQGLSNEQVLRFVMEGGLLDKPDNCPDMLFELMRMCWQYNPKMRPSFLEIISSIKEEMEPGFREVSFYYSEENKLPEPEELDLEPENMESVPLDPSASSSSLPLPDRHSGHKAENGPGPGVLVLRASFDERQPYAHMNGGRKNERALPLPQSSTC
Chain of Serine/threonine-protein kinase pim-2 (Homo sapiens) (Q9P1W9 whole entry, looked up): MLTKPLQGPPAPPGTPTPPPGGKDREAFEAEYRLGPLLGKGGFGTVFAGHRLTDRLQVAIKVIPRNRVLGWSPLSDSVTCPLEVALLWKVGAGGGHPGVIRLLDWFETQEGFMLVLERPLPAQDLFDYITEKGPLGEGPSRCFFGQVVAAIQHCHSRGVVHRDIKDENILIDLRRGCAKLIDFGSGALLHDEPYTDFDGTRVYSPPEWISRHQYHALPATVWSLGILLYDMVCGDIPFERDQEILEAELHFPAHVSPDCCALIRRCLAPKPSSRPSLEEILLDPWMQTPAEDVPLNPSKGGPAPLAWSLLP
Chain of Mitogen-activated protein kinase 1 (Homo sapiens) (P28482 whole entry, canonical isoform): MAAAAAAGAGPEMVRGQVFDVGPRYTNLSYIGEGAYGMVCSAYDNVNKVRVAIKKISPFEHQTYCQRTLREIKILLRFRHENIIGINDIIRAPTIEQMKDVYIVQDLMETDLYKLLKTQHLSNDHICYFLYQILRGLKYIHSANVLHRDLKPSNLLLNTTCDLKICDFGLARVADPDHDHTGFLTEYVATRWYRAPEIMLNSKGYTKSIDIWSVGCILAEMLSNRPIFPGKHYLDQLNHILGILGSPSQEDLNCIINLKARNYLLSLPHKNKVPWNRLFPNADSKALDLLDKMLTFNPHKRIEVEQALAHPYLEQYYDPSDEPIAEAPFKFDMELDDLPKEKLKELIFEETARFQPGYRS

inhibition [1]: -1% | inhibition [2]: 0% | inhibition [3]: -0.3%
Structure (SMILES): Cc1n[nH]c(C)c1-c1ccc2c(NC(=O)c3ccc(N4CCN(C)CC4)cc3)n[nH]c2c1

inhibition [4]: 5.3% | inhibition [5]: 0.7% | inhibition [6]: 7% | inhibition [7]: 0.7% | inhibition [8]: 0.7% | inhibition [9]: -6% | inhibition [10]: 8.3% | Cmax [11]: 4940 ng/mL | inhibition [12]: 21% | inhibition [13]: 5.7% | inhibition [14]: -8.3% | inhibition [15]: -1.3% | inhibition [16]: 2.7% | inhibition [17]: -0.3% | inhibition [18]: 0.7%
Structure (SMILES): COC(=O)Nc1cc(-c2c(C3CC3)n[nH]c2C)cc2[nH]ncc12

inhibition [19]: 10% | inhibition [20]: 1.7% | inhibition [21]: -1.7% | inhibition [22]: -1.7% | inhibition [23]: 51% | inhibition [24]: 69.3% | inhibition [25]: -1% | inhibition [26]: -1.3%
Structure (SMILES): Cc1[nH]nc(C2CC2)c1-c1ccc2c(-c3ccc(N4CCN(C)CC4)nc3)n[nH]c2c1
